MrgX1 antag: blocks BAM8-22 activation of human MrgX1 receptor; Q96LB2; AID 588676; MRGX1-HEK293 calcium flux, Fluo-4, BAM8-22 antagonism; hits give low values; hit rate 1.3% among 310,000; B-score at 10 µM;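 active = calcium-response B-score plate-corrected more than 3 library SD below zero, starting fluorescence within 5 deviations, no agonist response on first addition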;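 note: peak minus trough fluorescence over baseline after final BAM8-22 challenge near maximal dose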
Target sequence (Q96LB2 whole entry, looked up): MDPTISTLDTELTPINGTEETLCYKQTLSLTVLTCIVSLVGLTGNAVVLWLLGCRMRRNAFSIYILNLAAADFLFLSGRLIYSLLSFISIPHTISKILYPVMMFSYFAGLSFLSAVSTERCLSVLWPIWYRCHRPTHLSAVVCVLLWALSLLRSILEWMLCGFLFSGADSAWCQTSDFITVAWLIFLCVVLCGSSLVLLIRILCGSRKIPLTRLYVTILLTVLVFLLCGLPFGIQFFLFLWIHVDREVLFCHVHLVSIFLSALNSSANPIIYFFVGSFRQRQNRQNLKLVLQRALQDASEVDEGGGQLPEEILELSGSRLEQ
MrgX1 PAM: human MrgX1 positive allosteric modulation, primary screen; B-score at 10 µM; hit rate 0.63% among 310,000; Q96LB2; MrgX1-HEK293, Fluo-4 calcium flux, FDSS; hits give high values;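 active = plate-corrected calcium response at least 3 library SD above typical, normal starting fluorescence, not activating the receptor alone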;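 note: compound read alongside a low EC10 to EC30 dose of BAM8-22 agonist; peak minus trough fluorescence over baseline measured at the second addition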
MrgX1 agonist: human MrgX1 receptor agonism, primary screen. B-score at 10 µM. hit rate 0.44% among 310,000. MrgX1-HEK293 cells, Fluo-4 calcium fluorescence, agonist mode; hits give high values;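 active = calcium response B-score plate-corrected fluorescence ratio at least 3 library SD, with starting fluorescence B-score inside 5 SD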
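Assay system: stable human MrgX1 HEK293 cell line. Quantity: 15,000 cells per well. Schedule: cells plated overnight, dye loaded 0.5 h 37 °C, 0.5 h room temperature. Detection: Fluo-4 NW calcium-flux fluorescence, kinetic read. Read-out basis: peak-minus-minimum fluorescence over baseline, converted to B scores. Control set: positive and negative control wells on each plate.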
RGS4 inh: inhibitors of human RGS4. hit rate 0.45% among 310,000. HEK293 M3R/RGS4 inducible, Fluo-4 calcium flux; hits give high values; triggered by carbachol at its EC20. B-score at 10 µM. P49798;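 active = B-score, a plate-corrected calcium signal, over three deviations above library mean, with baseline fluorescence within five deviations of library mean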;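 note: RGS4 expression induced by doxycycline in cells with stable M3 receptor; B-score is computed from the integrated fluorescence ratio over baseline after carbachol; higher B-score means a larger calcium signal and so more RGS4 inhibition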
Target sequence (P49798 whole entry, looked up): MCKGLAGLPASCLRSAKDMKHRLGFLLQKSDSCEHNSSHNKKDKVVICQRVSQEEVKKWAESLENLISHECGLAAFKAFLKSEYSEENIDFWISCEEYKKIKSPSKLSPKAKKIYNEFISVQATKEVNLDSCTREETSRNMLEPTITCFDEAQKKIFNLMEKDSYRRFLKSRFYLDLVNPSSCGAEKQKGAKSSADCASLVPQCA
Cl transport mod: modulates chloride dependent transport by human KCC2; hit rate 2.2% among 190,000; B-score of Tl+ flux slope (higher = more flux/activation; lower = inhibition) at 10 µM; Q9H2X9; KCC2 cells, thallium flux FluoZin-2 fluorescence;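 active = thallium flux slope and its plate-corrected score both differing from the plate sample mean at a set confidence after two filtering rounds, in either direction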;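 note: slope of fluorescence scaled to starting intensity during 10 to 20 s after thallium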
RGS4 act: potentiators or activators of RGS4; HEK293 M3R/inducible RGS4, carbachol calcium flux Fluo4; hits give low values; B-score at 10 µM; hit rate 0.92% among 310,000; AID 463111;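 active = B-score of the integrated calcium signal more than 4 SD below the library mean, with starting fluorescence not abnormally high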;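 note: negative B-score means reduced calcium response which marks RGS4 activation or potentiation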
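Material: M3R-expressing HEK293 line, RGS4 induced by doxycycline | Schedule: Overnight RGS4 induction, 30 min dye load 37 °C, 20 min compound RT | Measured by: Fluo4 fluorescence kinetic imaging of calcium | Read-out: Integrated calcium ratio converted to B score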
MrgX1 PAM conf: human MrgX1 positive allosteric modulation, re-confirmation; AID 602413; MrgX1-HEK293, Fluo-4 calcium fluorescence, FDSS; hit rate 13% among 1,200; shares compounds with MrgX1 PAM; activation (ratio percentage), % at 10 µM;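 active = ratio at least 3 SD above the weak peptide control, stable starting fluorescence, no direct agonism earlier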;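 note: compound followed by low BAM8-22 agonist challenge near EC20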
HEK293 Ca flux: counter-screen for MrgX1 antagonists: effect in parental HEK293 cells; shares compounds with MrgX1 antag; Fluo-4 calcium fluorescence, FDSS; fluorescence ratio F(max-min)/F0 at 10 µM; hit rate 2% among 4,000; AID 624111;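 active = duplicate-averaged calcium fluorescence ratio at least three times the standard deviation of buffer wells, a nonspecific response in parental cells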
HEK293 Ca counter: MrgX1 allosteric activator counter-screen hit in parental HEK293 cells. shares compounds with MrgX1 antag. parental HEK293 calcium flux, Fluo-4 fluorescence ratio; hits give high values. fluorescence ratio F(max-min)/F0 at 10 µM. hit rate 0.4% among 4,000. AID 624114;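 active = calcium fluorescence ratio, averaged over duplicates, at least 3 SD of the buffer-well ratio, meaning a nonspecific response in receptor-free cells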;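 note: untransfected parental HEK293 lacking MrgX1 used as counterscreen for MrgX1 allosteric activators; fluorescence change taken during the second addition on a kinetic imager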
HEK293 Ca cntr2: counter-screen for MrgX1 activators: effect in parental HEK293 cells. hit rate 8.7% among 4,000. fluorescence ratio F(max-min)/F0 at 10 µM. shares compounds with MrgX1 antag. Fluo-4 calcium fluorescence (FDSS); hits give high values;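 active = calcium fluorescence ratio at least three times the spread of buffer wells, meaning a non-specific response in parental cells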
Of the large screens only hits and unclear results are named; the others gave an inactive call (follow-up assays come after a bar, where shown); ! = a repeat was not active. The list is not random: actives were taken first. Their share in the collection is about 4.7%.

Fc1ccccc1NC(=S)N(CCN1CCCCC1)Cc1ccco1	MrgX1 PAM 11 | MrgX1 PAM conf inactive | HEK293 Ca flux inactive | HEK293 Ca counter inactive | HEK293 Ca cntr2 inactive
COc1ccc(/C=N/n2c(-c3ccccc3)n[nH]c2=S)cc1	none (no result: Cl transport mod)
CC(C)(C)NC(=O)CSc1nc(-c2ccc(F)cc2)cs1	MrgX1 PAM 9.38 | MrgX1 PAM conf inactive | HEK293 Ca flux inactive | HEK293 Ca counter inactive | HEK293 Ca cntr2 inactive
O=C(c1ccncc1)c1ccc(N2CCN(C3CC(=O)N(Cc4cccs4)C3=O)CC2)cc1 (centres undefined)	MrgX1 PAM 6.9 | MrgX1 PAM conf inactive | HEK293 Ca flux inactive | HEK293 Ca counter inactive | HEK293 Ca cntr2 inactive
CCC(Sc1nc2ccccc2c(=O)n1CCN1CCOCC1)C(=O)NCc1cccnc1 (centres undefined)	MrgX1 PAM 6.6 | MrgX1 PAM conf inactive | HEK293 Ca flux inactive | HEK293 Ca counter inactive | HEK293 Ca cntr2 47
COCc1ccc(C(=O)N2CCCC(C(=O)c3cccc(C(F)(F)F)c3)C2)o1 (centres undefined)	MrgX1 PAM 32.2 | MrgX1 PAM conf inactive | HEK293 Ca flux inactive | HEK293 Ca counter inactive | HEK293 Ca cntr2 inactive
O=C(c1nn(Cc2ccccc2)c(=O)c2ccccc12)N1CCN(c2ccccn2)CC1	none
O=C(CCN1C(=O)c2ccccc2C1=O)Nc1ccc(S(=O)(=O)N2CCOCC2)cc1	none
COc1ccc(OCC(=O)Nc2ccccc2-c2ccccc2)cc1	MrgX1 PAM 12 | MrgX1 PAM conf inactive | HEK293 Ca flux inactive | HEK293 Ca counter inactive | HEK293 Ca cntr2 inactive
Cc1cccc2cc3ccccc3nc12	MrgX1 PAM 9.15 (no result: Cl transport mod) | MrgX1 PAM conf inactive | HEK293 Ca flux inactive | HEK293 Ca counter inactive | HEK293 Ca cntr2 inactive
CC1CCN(CCOc2ccc(C(=O)c3ccccc3)cc2)CC1	none (no result: Cl transport mod)
CCc1cccc(NS(=O)(=O)c2ccc3c(c2)NC(=O)C(C)S3)c1 (centres undefined)	MrgX1 PAM 16 (no result: Cl transport mod) | MrgX1 PAM conf inactive | HEK293 Ca flux inactive | HEK293 Ca counter inactive | HEK293 Ca cntr2 inactive
Cc1c(NC(=O)c2cc(-c3cccs3)nc3ccccc23)c(=O)n(-c2ccccc2)n1C	none
Cc1ccc([N+](=O)[O-])cc1S(=O)(=O)Nc1ccc(-c2ccc(N3CCOCC3)nn2)cc1	MrgX1 PAM 28.8 (no result: Cl transport mod) | MrgX1 PAM conf 8.1% | HEK293 Ca flux inactive | HEK293 Ca counter inactive | HEK293 Ca cntr2 inactive
OCC1CCCN(c2ncnc3scc(-c4ccccc4)c23)C1 (centres undefined)	MrgX1 PAM 6.5 | MrgX1 PAM conf inactive | HEK293 Ca flux inactive | HEK293 Ca counter inactive | HEK293 Ca cntr2 inactive
Cc1ccc(NC2(C#N)C(=O)Nc3ccccc32)cc1C (centres undefined)	MrgX1 PAM 9 | MrgX1 PAM conf inactive | HEK293 Ca flux inactive | HEK293 Ca counter inactive | HEK293 Ca cntr2 47
COc1ccc(Nc2nc(C)c3ccccc3n2)cc1	MrgX1 PAM 15 | MrgX1 PAM conf inactive | HEK293 Ca flux inactive | HEK293 Ca counter inactive | HEK293 Ca cntr2 inactive
Cc1nn(-c2ccccc2)c(C)c1/C=N/NC(=O)c1cc(-c2ccc(Br)s2)[nH]n1	none (no result: Cl transport mod)
CN1CCN(c2ccc(Cl)cc2NC(=O)C2COc3ccccc3O2)CC1 (centres undefined)	MrgX1 PAM 6.5 | MrgX1 PAM conf inactive | HEK293 Ca flux inactive | HEK293 Ca counter inactive | HEK293 Ca cntr2 inactive
COCCCNC(=S)NNC(=O)c1cc(C2CC2)nc2ccccc12	none (no result: Cl transport mod)
COc1ccccc1Oc1ncnc2c1oc1ccccc12	MrgX1 PAM 15.3 | MrgX1 PAM conf 32.8% | HEK293 Ca flux inactive | HEK293 Ca counter inactive | HEK293 Ca cntr2 inactive
COC(=O)c1cnn(-c2nc(OC)cc(OC)n2)c1C	none
CNC(=O)c1ccc(-c2sc3nc(N4CCOCC4)c4c(c3c2N)CC(C)(C)OC4)o1	none
CCc1ccc(-c2cc(C)no2)cc1S(=O)(=O)NC(C)Cc1ccco1 (centres undefined)	none (no result: Cl transport mod)
CCN1CCN(S(=O)(=O)c2cc3c(cc2Cl)NC(=O)CO3)CC1	none (no result: Cl transport mod)
Cc1nc(Oc2ccccc2)c2oc3ccccc3c2n1	MrgX1 PAM 34.1 | MrgX1 PAM conf 24.9% | HEK293 Ca flux inactive | HEK293 Ca counter inactive | HEK293 Ca cntr2 inactive
CN(C)c1ccc(/C=N/NC(=O)CNC(=O)/C=C/c2ccco2)cc1	none (no result: Cl transport mod)
CC(C)N(CC#CCC(O)(c1ccccc1)c1ccccc1)C(C)C	none
CN(Cc1ccccc1)Cc1nc2c(c(=O)n(C)c(=O)n2C)n1CCCc1ccccc1	MrgX1 PAM 8.07 | MrgX1 PAM conf inactive | HEK293 Ca flux inactive | HEK293 Ca counter inactive | HEK293 Ca cntr2 inactive
CCCCS(=O)(=O)N1CCN(S(=O)(=O)c2cccs2)CC1	none (no result: Cl transport mod)
C=CCc1c(C)nc(SC)nc1Nc1ccc(C(C)=O)cc1	MrgX1 PAM 7 | MrgX1 PAM conf inactive | HEK293 Ca flux inactive | HEK293 Ca counter inactive | HEK293 Ca cntr2 inactive
COc1ccccc1OCC(=O)OCC(=O)Nc1sccc1C(N)=O	none
CC(=O)CCSc1ncnc2sc(-c3ccccc3)cc12	none (no result: Cl transport mod)
Cc1nn(-c2ccc(N3CCCCC3)nn2)c(C)c1CCC(=O)Nc1cc(F)ccc1F	MrgX1 PAM 7.8 (no result: Cl transport mod) | MrgX1 PAM conf inactive | HEK293 Ca flux inactive | HEK293 Ca counter inactive | HEK293 Ca cntr2 inactive
COc1ccc2nc3sc(C(=O)N4CCN(C)CC4)cc3cc2c1	none
O=C(COc1ccc(Cl)cc1Cl)NCCC1=CCCCC1	MrgX1 PAM 16 (no result: Cl transport mod) | MrgX1 PAM conf 5.0% | HEK293 Ca flux inactive | HEK293 Ca counter inactive | HEK293 Ca cntr2 inactive
O=C(/C(=N\O)n1cncn1)c1ccc(Cl)cc1Cl	none
COc1ccc2[nH]cc(C(=O)CCl)c2c1	MrgX1 PAM 21.5 | MrgX1 PAM conf inactive | HEK293 Ca flux inactive | HEK293 Ca counter inactive | HEK293 Ca cntr2 inactive
COC(=O)CCCC1=CC2=C(c3ccccc3)C(=O)C(C)(OC(=O)C3CCCC3)C(=O)C2=CN1C1CCCCC1 (centres undefined)	none
COc1ccccc1-c1cc(C(=O)N2CCOCC2)no1	none (no result: Cl transport mod)
CCn1c(SCc2ccccc2Cl)nc2ccccc21	none
CCC(C(=O)N1CCOCC1)n1nc(C)c2sc3ccccc3c2c1=O (centres undefined)	none (no result: Cl transport mod)
COc1ccc(C)cc1NC(=O)C1CCN(C(=O)Cc2ccccc2)CC1	MrgX1 PAM 11.3 | MrgX1 PAM conf inactive | HEK293 Ca flux inactive | HEK293 Ca counter inactive | HEK293 Ca cntr2 inactive
